Test results from the RNAGym collection of RNA variant scans (doi:10.1126/science.aae0568).
Variants at the floor of the assay were thinned out.

B1: tRNA (parent)
chain: GUUCCGUUGGCGUAAUGGUAACGCGUCUCCCUCCUAAGGAGAAGACUGCGGGUUCGAGUCCCGUACGGAACG

Variants of: B1
Test: yeast fitness relative to wild type (ratio to wild type); higher = fitter; tRNA-Arg(CCU), competitive growth, 37 C, YPD
Outline: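 Gene amplicons from the start population and from each of six end populations were read by 100-nucleotide paired-end sequencing. Those end populations came from pooled Saccharomyces cerevisiae strains carrying tRNA-Arg(CCU) gene variants at the native locus, competed in YPD at 37°C for 24 hours. Fitness relative to wild type was worked out from changes in genotype frequencies. Genotypes needed ≥ 100 starting reads, and estimates < 0.5 were set to 0.5.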

Compared with A14C A20U G25C A43C C66U, A14C C49U U64A is higher in yeast fitness: no more than 0.5 for the first, 0.556 for the second.

U13G A45U C55G and A14C U47C C66U cannot be ordered by yeast fitness: no more than 0.5 for the first, no more than 0.5 for the second.

Going from A14C C31G C62A A65U C66U to A14C C30A C31G, the yeast fitness falls from 0.506 to no more than 0.5.

Going from U13G U32A C46U to A14C C22A C46A U64C, the yeast fitness falls from 0.577 to no more than 0.5.

First: A14C A42U C55G U59A
Second: U13G G68A
The yeast fitness of the first is lower: 0.612 for the first, 0.798 for the second.

A14C G25A A40C C46U and A14C U16C G51C G58A C60A cannot be ordered by yeast fitness: no more than 0.5 for the first, no more than 0.5 for the second.

U13G A21U C22G U26C U35A A65G A70C and U13G A36C C46U cannot be ordered by yeast fitness: no more than 0.5 for the first, no more than 0.5 for the second.

Going from U13G A57C to U13C U28G U54A C62A, the yeast fitness rises from 0.599 to 0.624.

A14C A43U G63C and U13G U16A C24U G44A C49G cannot be ordered by yeast fitness: no more than 0.5 for the first, no more than 0.5 for the second.

Compared with A14C A45U A70G, A14G A15C C24G A45G is lower in yeast fitness: 0.561 for the first, no more than 0.5 for the second.

Compared with A14C U28A U53G, U13G C22U C31A C55U G63A A69C is lower in yeast fitness: 0.57 for the first, no more than 0.5 for the second.

A14C U54A U59C C61G and A14C C62G C66U cannot be ordered by yeast fitness: no more than 0.5 for the first, no more than 0.5 for the second.

A14C U16A G63A and U13G C22G C27A C61U cannot be ordered by yeast fitness: no more than 0.5 for the first, no more than 0.5 for the second.

A14C C22A U59C C62A and U13G G39C C49G A65G cannot be ordered by yeast fitness: no more than 0.5 for the first, no more than 0.5 for the second.

First: A14C A65G A69U
Second: A14C U53C
The yeast fitness of the first is lower: 0.634 for the first, 0.713 for the second.

U13G A36G G68C and A14C G18A C22G C49A U59C A69G cannot be ordered by yeast fitness: no more than 0.5 for the first, no more than 0.5 for the second.

Going from U13G A42C U64C to U13C U53C, the yeast fitness rises from 0.715 to 0.727.

First: U13C U53A
Second: U13G A21U C22G U35A A65G
The yeast fitness of the first is higher: 0.674 for the first, no more than 0.5 for the second.

First: U13G A65C A70G
Second: A14C G18C U28A C30G A43G A57G C60U A65C G67U
The yeast fitness of the first is higher: 0.619 for the first, 0.557 for the second.

Going from A14C A20C C34A A42U to U13G C61U A70G, the yeast fitness rises from no more than 0.5 to 0.618.

A14C U16C C62U A65U and A14C A42C U47C cannot be ordered by yeast fitness: no more than 0.5 for the first, no more than 0.5 for the second.

A14C A45C C49G U54C C66U and A14C U32G U47C C55G cannot be ordered by yeast fitness: no more than 0.5 for the first, no more than 0.5 for the second.

First: A14C C27U C31U C33A G67C
Second: A14C G17C C60U
The yeast fitness of the first is higher: 0.541 for the first, no more than 0.5 for the second.

Compared with A14C G58A, A14C U28G is lower in yeast fitness: 0.868 for the first, 0.625 for the second.

First: A14C U28C
Second: A14C A20G G23A C29U U35C C55G
The yeast fitness of the first is higher: 0.606 for the first, no more than 0.5 for the second.

Compared with A14C G25C U47A G63C, A14C G44C A70C is lower in yeast fitness: 0.678 for the first, 0.56 for the second.

Compared with A14C C24U, A14C C24A is lower in yeast fitness: 0.666 for the first, no more than 0.5 for the second.

First: A14C U53A A65C A70G
Second: U13G U28G C61U
The yeast fitness of the first is higher: 0.587 for the first, 0.523 for the second.

Compared with A14C G25A C29G C46G C61A, A14C C24A G67A is lower in yeast fitness: 0.569 for the first, no more than 0.5 for the second.

First: A14C C31U A36U
Second: A14C A40U A43C
The yeast fitness of the first is higher: 0.631 for the first, 0.564 for the second.

Compared with A14C C27U C55G A70U, A14G A15C A69C A70G is higher in yeast fitness: 0.613 for the first, 0.618 for the second.

Compared with U13G U26A, A14C C22G G25C G44A C61G is lower in yeast fitness: 0.987 for the first, 0.543 for the second.

A14C U19A A21G C31U and A14C C24U C31U A40U G44A cannot be ordered by yeast fitness: no more than 0.5 for the first, no more than 0.5 for the second.

U13C U16C A57G G68A A69G and U13G A42C U54A G67C A69U cannot be ordered by yeast fitness: no more than 0.5 for the first, no more than 0.5 for the second.

First: A14C A21C C46A
Second: A14C A40C G68A
The yeast fitness of the first is higher: 0.604 for the first, no more than 0.5 for the second.

First: U13C U26A
Second: A14C A43U C61U
The yeast fitness of the first is higher: 0.982 for the first, no more than 0.5 for the second.

Going from A14C U19A U59C A69G to A14C U19C C27A A43G, the yeast fitness falls from 0.652 to no more than 0.5.

Compared with U13C U47G, A14C C34U A37G is lower in yeast fitness: 0.625 for the first, 0.507 for the second.

Compared with A14C C30U A37C C62A, U13G A65U is higher in yeast fitness: 0.693 for the first, 0.896 for the second.

A14C U16A A21C G56A and A14C U19C C34U G39C G51C cannot be ordered by yeast fitness: no more than 0.5 for the first, no more than 0.5 for the second.

Going from A14C U28A U59G A65U to U13G U28C, the yeast fitness rises from no more than 0.5 to 0.867.

Compared with U13G U28G, A14C C46A is higher in yeast fitness: 0.59 for the first, 0.641 for the second.
